In ChEMBL document CHEMBL4261631, “Synthetic thiosemicarbazones as a new class of Mycobacterium tuberculosis protein tyrosine phosphatase A inhibitors” (Bioorg Med Chem, 2018):

Columns and labels:
[1] = target: T1, Low molecular weight protein-tyrosine phosphatase A (Mycobacterium tuberculosis) (UniProt P9WIA1); test: Inhibition of recombinant Mycobacterium tuberculosis PtpA at 25 uM using p-nitrophenyl phosphate as substrate preincubated for 10 mins followed by substrate addition and measured every minute for 10 mins by UV-VIS spectrophotometric analysis
T1 sequence (whole entry): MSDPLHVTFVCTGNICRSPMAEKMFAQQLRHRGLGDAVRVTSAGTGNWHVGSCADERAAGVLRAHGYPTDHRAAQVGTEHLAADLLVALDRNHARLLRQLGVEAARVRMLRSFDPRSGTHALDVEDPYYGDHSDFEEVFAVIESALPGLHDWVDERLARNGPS
Outline: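 Single-point screen at 25 µM final (from 1 mM DMSO stock, 2.5% DMSO final). 50 nM recombinant Mtb PtpA in 20 mM imidazole pH 7.0, premixed with compound 10 min at 37 °C. Reaction started with 10 mM pNPP. A410 read each min for 10 min at 37 °C. Residual activity from absorbance difference 7 min minus 2 min versus no-inhibitor wells. Triplicate.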

[2] = target: T2, Low molecular weight protein-tyrosine phosphatase A (Mycobacterium tuberculosis, UniProt P9WIA1); test: Inhibition of recombinant Mycobacterium tuberculosis PtpA using p-nitrophenyl phosphate as substrate preincubated for 10 mins followed by substrate addition and measured every minute for 10 mins by UV-VIS spectrophotometric analysis
T2 sequence (P9WIA1 whole entry): T1 sequence (whole entry)
Outline: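 Recombinant Mtb PtpA at 50 nM in 20 mM imidazole pH 7.0, premixed with inhibitor (0.5–50 µM, DMSO ≤4% v/v) 10 min at 37 °C. Started with 10 mM pNPP. A410 read each min for 10 min at 37 °C. Residual activity from 7 min minus 2 min absorbance versus no-inhibitor wells. IC50 by linear regression of % inhibition versus concentration. Triplicate, mean ± SD of three experiments.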

Row | SMILES | inhibition [1] | IC50 [2]
1 | Cc1ccc(NC(=S)N/N=C/c2ccccc2)cc1 | 16.6% | 
2 | Cc1ccc(NC(=S)N/N=C/c2ccc(N(C)C)cc2)cc1 | 35.4% | 
3 | COc1ccc(/C=N/NC(=S)Nc2ccc(C)cc2)cc1OC | 6.6% | 
4 | S=C(N/N=C/c1ccccc1)Nc1cccc2ccccc12 | 58.1% | 
5 | COc1ccc(NC(=S)N/N=C/c2ccc3c(c2)OCO3)cc1 | 0% | 
6 | COc1ccc(/C=N/NC(=S)Nc2ccc(OC)cc2)cc1 | 0% | 
7 | COc1ccc(OC)c(/C=N/NC(=S)Nc2cccc3ccccc23)c1 | 44.2% | 
8 | COc1ccc(/C=N/NC(=S)Nc2cccc3ccccc23)cc1OC | 64.5% | 18.2 µM
9 | Cc1ccc(NC(=S)N/N=C/c2ccc3ccccc3c2)cc1 | 29.3% | 
10 | COc1ccc(NC(=S)N/N=C/c2ccc(O)c(OC)c2)cc1 | 6.6% | 
11 | S=C(N/N=C/c1ccc(Cl)cc1)Nc1cccc2ccccc12 | 0% | 
12 | Cc1ccc(NC(=S)N/N=C/c2ccc([N+](=O)[O-])cc2)cc1 | 37.2% | 
13 | COc1ccc(/C=N/NC(=S)Nc2cccc3ccccc23)cc1 | 22.6% | 
14 | COc1cc(/C=N/NC(=S)Nc2cccc3ccccc23)ccc1O | 0% | 
15 | COc1ccc(NC(=S)N/N=C/c2ccc(N(C)C)cc2)cc1 | 3.9% | 
16 | CN(C)c1ccc(/C=N/NC(=S)Nc2cccc3ccccc23)cc1 | 51.6% | 
17 | COc1ccc(OC)c(/C=N/NC(=S)Nc2ccc(C)cc2)c1 | 2.8% | 
18 | COc1ccc(NC(=S)N/N=C/c2cc(OC)c(OC)c(OC)c2)cc1 | 0% | 
19 | COc1cc(/C=N/NC(=S)Nc2ccc(C)cc2)cc(OC)c1OC | 0% | 
20 | COc1ccc(/C=N/NC(=S)Nc2ccc(C)cc2)cc1 | 8.9% | 
21 | O=[N+]([O-])c1ccccc1/C=N/NC(=S)Nc1cccc2ccccc12 | 52.4% | 
22 | COc1ccc(NC(=S)N/N=C/c2ccc(Cl)c(Cl)c2)cc1 | 21.4% | 
23 | S=C(N/N=C/c1ccc(Cl)c(Cl)c1)Nc1cccc2ccccc12 | 83.7% | 13.4 µM

Row | SMILES | inhibition [1] | IC50 [2]
24 | Cc1ccc(/C=N/NC(=S)Nc2ccc(C)cc2)cc1 | 0.7% | 
25 | COc1ccc(NC(=S)N/N=C/c2ccccc2[N+](=O)[O-])cc1 | 0% | 
26 | S=C(N/N=C/c1ccc2ccccc2c1)Nc1cccc2ccccc12 | 67.7% | 23.7 µM
27 | COc1ccc(NC(=S)N/N=C/c2ccc([N+](=O)[O-])cc2)cc1 | 64.4% | 15.1 µM
28 | Cc1ccc(NC(=S)N/N=C/c2ccc(-c3ccccc3)cc2)cc1 | 26.3% | 
29 | COc1ccc(NC(=S)N/N=C/c2ccc(C)cc2)cc1 | 0% | 
30 | S=C(N/N=C/c1ccc2c(c1)OCO2)Nc1cccc2ccccc12 | 62.6% | 17.8 µM
31 | Cc1ccc(NC(=S)N/N=C/c2ccc3c(c2)OCO3)cc1 | 25.9% | 
32 | Cc1ccc(NC(=S)N/N=C/c2ccc(Cl)c(Cl)c2)cc1 | 23.4% | 
33 | Cc1ccc(NC(=S)N/N=C/c2ccc(Cl)cc2)cc1 | 4.9% | 
34 | COc1ccc(NC(=S)N/N=C/c2cccc3ccccc23)cc1 | 22.7% | 
35 | COc1ccc(NC(=S)N/N=C/c2ccc3ccccc3c2)cc1 | 23.7% | 
36 | COc1cc(/C=N/NC(=S)Nc2ccc(C)cc2)ccc1O | 8.8% | 
37 | COc1ccc(NC(=S)N/N=C/c2ccccc2)cc1 | 0% | 
38 | COc1ccc(NC(=S)N/N=C/c2ccc(-c3ccccc3)cc2)cc1 | 41.2% | 
39 | COc1ccc(NC(=S)N/N=C/c2ccc(OC)c(OC)c2)cc1 | 0% | 
40 | S=C(N/N=C/c1cccc2ccccc12)Nc1cccc2ccccc12 | 10.3% | 
41 | COc1ccc(NC(=S)N/N=C/c2ccc(Cl)cc2)cc1 | 1% | 
42 | COc1ccc(NC(=S)N/N=C/c2cc(OC)ccc2OC)cc1 | 0% | 
43 | Cc1ccc(NC(=S)N/N=C/c2ccccc2[N+](=O)[O-])cc1 | 21.6% | 
44 | COc1cc(/C=N/NC(=S)Nc2cccc3ccccc23)cc(OC)c1OC | 0% | 
45 | Cc1ccc(NC(=S)N/N=C/c2cccc3ccccc23)cc1 | 33.7% | 
